The values that follow come from ChEMBL document CHEMBL1141879, “Alkylamino derivatives of 4-aminomethylpyridine as inhibitors of copper-containing amine oxidases” (J Med Chem, 2005).

Data set [1] has as its target T1, Amine oxidase [flavin-containing] B (Rattus norvegicus, UniProt P19643).
T1 sequence (P19643 whole entry): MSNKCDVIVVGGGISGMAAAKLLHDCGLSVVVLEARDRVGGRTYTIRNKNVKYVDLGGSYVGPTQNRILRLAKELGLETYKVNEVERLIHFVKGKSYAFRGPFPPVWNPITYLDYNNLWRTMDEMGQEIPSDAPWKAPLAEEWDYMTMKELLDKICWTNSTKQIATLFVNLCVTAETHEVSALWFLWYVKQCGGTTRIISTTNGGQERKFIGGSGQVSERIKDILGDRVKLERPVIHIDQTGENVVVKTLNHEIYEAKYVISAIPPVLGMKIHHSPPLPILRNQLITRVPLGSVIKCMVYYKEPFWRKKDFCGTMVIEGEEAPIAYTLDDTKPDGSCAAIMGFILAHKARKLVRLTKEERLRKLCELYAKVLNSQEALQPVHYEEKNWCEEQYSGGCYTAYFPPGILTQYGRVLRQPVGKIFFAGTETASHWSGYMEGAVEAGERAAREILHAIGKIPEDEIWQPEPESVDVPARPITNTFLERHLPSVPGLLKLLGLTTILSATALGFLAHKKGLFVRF
Briefly: Inhibitory concentration for rat liver Monoamine oxidase B using beta-phenylethylamine.

Data set [2] deals with T2, Amine oxidase [flavin-containing] A (Rattus norvegicus, UniProt P21396).
T2 sequence (P21396 whole entry): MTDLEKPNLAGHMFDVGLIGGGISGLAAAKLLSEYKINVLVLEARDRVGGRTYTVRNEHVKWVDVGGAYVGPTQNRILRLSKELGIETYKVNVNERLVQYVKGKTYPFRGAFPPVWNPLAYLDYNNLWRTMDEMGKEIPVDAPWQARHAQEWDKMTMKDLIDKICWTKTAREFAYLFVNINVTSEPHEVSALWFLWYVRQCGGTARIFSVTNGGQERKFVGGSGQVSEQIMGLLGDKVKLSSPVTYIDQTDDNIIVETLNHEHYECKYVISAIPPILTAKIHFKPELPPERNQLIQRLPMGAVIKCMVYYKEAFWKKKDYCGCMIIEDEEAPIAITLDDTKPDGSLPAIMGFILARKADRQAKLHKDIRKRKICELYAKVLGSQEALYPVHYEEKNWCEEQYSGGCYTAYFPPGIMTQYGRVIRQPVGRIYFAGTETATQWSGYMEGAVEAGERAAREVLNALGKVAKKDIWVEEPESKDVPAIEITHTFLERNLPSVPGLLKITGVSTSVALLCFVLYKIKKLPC
Briefly: Inhibitory concentration for rat liver Monoamine oxidase A using 5-hydroxytryptamine.

In data set [3] the target is T3, Peroxisomal primary amine oxidase (Pichia angusta, UniProt P12807).
T3 sequence (P12807 whole entry): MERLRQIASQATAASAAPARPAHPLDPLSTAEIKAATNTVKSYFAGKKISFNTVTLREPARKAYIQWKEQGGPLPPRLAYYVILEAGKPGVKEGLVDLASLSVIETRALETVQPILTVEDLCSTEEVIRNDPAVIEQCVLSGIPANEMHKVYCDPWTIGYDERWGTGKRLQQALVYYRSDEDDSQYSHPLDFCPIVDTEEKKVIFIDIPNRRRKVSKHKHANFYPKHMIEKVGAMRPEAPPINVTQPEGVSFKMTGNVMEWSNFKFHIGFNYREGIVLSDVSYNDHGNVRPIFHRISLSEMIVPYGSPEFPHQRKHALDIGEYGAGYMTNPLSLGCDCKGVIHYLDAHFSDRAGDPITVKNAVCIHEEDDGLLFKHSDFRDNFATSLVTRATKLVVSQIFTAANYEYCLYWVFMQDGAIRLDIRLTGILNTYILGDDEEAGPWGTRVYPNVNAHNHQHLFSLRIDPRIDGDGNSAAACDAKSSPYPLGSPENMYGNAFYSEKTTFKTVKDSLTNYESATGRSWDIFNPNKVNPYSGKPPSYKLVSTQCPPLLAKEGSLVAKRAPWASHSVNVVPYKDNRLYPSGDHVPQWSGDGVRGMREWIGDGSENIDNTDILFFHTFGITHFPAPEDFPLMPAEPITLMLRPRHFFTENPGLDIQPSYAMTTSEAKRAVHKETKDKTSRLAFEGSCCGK
Briefly: (§1) Inhibition of beta-phenylethylamine binding to Hansenula polymorpha amine oxidase. Further details: species or system Ogataea angusta.

Data set [4] has as its target T3, Peroxisomal primary amine oxidase. Briefly: Inhibition of phenylethylamine binding to Hansenula polymorpha amine oxidase. Put shortly: (§2)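 Enzyme: HPAO from Hansenula polymorpha NCYC-495 grown 24 h with glucose, 1 µM CuSO4 and methylamine, then homogenized in 0.1 M phosphate pH 7.4 and centrifuged. Substrate beta-phenylethylamine at saturating 1 mM. IC50 means from five inhibitor concentrations tested in duplicate.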

Data set [5] deals with T4, Primary amine oxidase (Pisum sativum, UniProt Q43077).
T4 sequence (Q43077 whole entry): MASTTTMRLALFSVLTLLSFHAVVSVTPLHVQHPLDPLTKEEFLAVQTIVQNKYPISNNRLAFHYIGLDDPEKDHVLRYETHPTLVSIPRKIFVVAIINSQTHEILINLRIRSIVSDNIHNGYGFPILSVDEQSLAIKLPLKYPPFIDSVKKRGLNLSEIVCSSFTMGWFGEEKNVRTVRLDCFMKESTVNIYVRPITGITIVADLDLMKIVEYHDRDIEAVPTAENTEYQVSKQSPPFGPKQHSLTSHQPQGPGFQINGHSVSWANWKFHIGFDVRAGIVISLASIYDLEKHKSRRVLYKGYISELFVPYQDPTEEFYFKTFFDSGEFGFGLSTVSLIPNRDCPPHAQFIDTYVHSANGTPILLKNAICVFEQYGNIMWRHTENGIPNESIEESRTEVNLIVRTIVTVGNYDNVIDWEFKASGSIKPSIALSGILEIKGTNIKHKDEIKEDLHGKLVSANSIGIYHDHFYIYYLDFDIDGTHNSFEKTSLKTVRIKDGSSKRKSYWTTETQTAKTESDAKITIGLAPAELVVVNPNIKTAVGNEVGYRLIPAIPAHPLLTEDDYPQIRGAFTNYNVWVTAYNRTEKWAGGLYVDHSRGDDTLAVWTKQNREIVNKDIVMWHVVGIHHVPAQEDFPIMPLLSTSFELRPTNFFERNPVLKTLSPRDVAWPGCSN
Briefly: Inhibition of putrescine binding to pea seedling amine oxidase. The arrangement: species or system Lathyrus oleraceus. In outline:
(§3)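 Enzyme sources: BAO from commercial porcine serum; DAO porcine kidney enzyme; PSAO from homogenate of 8-day-old pea seedlings in 0.1 M phosphate pH 7.4, cleared by two centrifugations. Substrate at saturating 1 mM (benzylamine for BAO, putrescine for DAO/PSAO). Activity read as H2O2 production by 4-aminoantipyrine method. IC50 from five inhibitor concentrations, each in duplicate, averaged.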

The target in data set [6] is T4, Primary amine oxidase. Briefly: Inhibition of putrescine binding to Pea seedling amine oxidase. Further details: species or system Lathyrus oleraceus. Put shortly:
as §3

Data set [7] can be described thus: Intraperitoneal lethal dose was measured in Mus musculus. The format is ADME. To be noted: ip. In outline: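 Acute toxicity was tested in Swiss white Mus musculus. Five scaled doses were given intraperitoneally, 10 animals per dose.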
For data set [8], the target named is T3, Peroxisomal primary amine oxidase. The data set is described as §1. In outline:
as §2

SMILES strings stand for the structures.

In data set [1], `CCSc1cncc(SCC)c1CN` came in with an IC50 of more than 1000 µM.
`NCc1ccncc1N`: the 50% inhibitory concentration (IC50) in data set [2] and in data set [1] was more than 2000 µM each time.
Turning to `NCc1ccncc1N(C1CCCC1)C1CCCC1`, the IC50 in data set [2] is more than 100 µM; in data set [3], more than 1000 µM; in data set [1], more than 100 µM.
In the case of `CNc1cnccc1CN`, the IC50 in data set [2] is 420 µM; in data set [4], 53 µM; in data set [1] it was more than 170 µM; in data set [5] it was 0.71 µM.
`NCc1ccncc1NC1CCCCC1`: the IC50 in data set [2] is more than 100 µM; in data set [3] it was more than 1000 µM; in data set [1] it was more than 100 µM.
`CNc1cncc(NC)c1CN`: the results for the IC50 in data set [2] and in data set [1] were 170 µM and more than 170 µM, respectively.
The corresponding values for `CCCNc1cncc(N(C)CCC)c1CN` are 10 µM and 20 µM.
Turning to `NCc1ccncc1NC1CCCCCC1`, the IC50 in data set [6] is 1000 µM; in data set [2] it was 150 µM; in data set [3], more than 300 µM; in data set [1] it was more than 100 µM.
In data set [7], `Cl.Cl.NCc1c(OCCCCO)cncc1OCCCCO` came in with a median lethal dose (LD50) of more than 500 mg/kg.
On to `CNc1ccccc1CN`, for which the figures for the IC50 in data set [6], in data set [3] and in data set [1] were more than 100 µM, 750 µM and more than 100 µM, respectively.
In data set [7], `Cl.Cl.NCc1c(OCCO)cncc1OCCO.O.O.O` returned an LD of more than 600 mg/kg. The IC50 was more than 1600 µM in data set [2] and more than 1000 µM in data set [1].
Regarding `CCOc1cncc(OCc2ccccc2)c1CN`, the IC50 in data set [2] was found to be 630 µM; in data set [1], 1000 µM.
In the case of `CCNc1cnccc1CN`, the IC50 in data set [6] is 9.3 µM; in data set [2], 300 µM; in data set [3], 87 µM; in data set [1], more than 170 µM.
In turn, `CCOc1cncc(OCC)c1CN.Cl.Cl` gave an LD50 in data set [7] of 342 mg/kg. Moreover, the IC50 is 330 µM in data set [6], more than 1600 µM in data set [2], more than 1000 µM in data set [3] and more than 1000 µM in data set [1].
Turning to `CCNc1cncc(N(C)CC)c1CN`, the IC50 came out at 55 µM in data set [6], 63 µM in data set [2], 350 µM in data set [3] and 300 µM in data set [1].
Take `NCc1ccncc1NC1CC1`: the IC50 in data set [2] is more than 100 µM; in data set [3], more than 1000 µM; in data set [1], 90 µM.
As for `NCc1ccncc1NC1CCCC1`, the IC50 is more than 100 µM in data set [2], 700 µM in data set [3] and more than 100 µM in data set [1].
For `CCNc1ccccc1CN`, the IC50 in data set [6] was more than 100 µM; in data set [1] it was more than 100 µM; in data set [8], 1500 µM.
For the compound `CC(C)Nc1cnccc1CN`, the concentration for half-maximal inhibition (IC50) in data set [2] was 2200 µM; in data set [3], more than 1000 µM; in data set [1], 2000 µM.
For the compound `NCc1ccncc1NCC1CCCCC1`, the values for the IC50 in data set [2], in data set [3] and in data set [1] were 95 µM, 540 µM and 70 µM, respectively.
As to `CC(C)(C)Sc1cncc(SC(C)(C)C)c1CN`, in data set [1], the IC50 is more than 1000 µM.
As to `CNc1cncc(N(C)C)c1CN`, the IC50 came to 17 µM in data set [6], 44 µM in data set [2], 100 µM in data set [3] and 250 µM in data set [1].
